The values that follow come from ChEMBL document CHEMBL1687893 (Eur J Med Chem, 2011).

Experiment [1] relates to Mus musculus. In words: Antiinflammatory activity against xylene-induced ear edema in Kunming mouse assessed as reduction in ear swelling thickness at 100 mg, ip administered 2 hrs post challenge measured after 30 mins. Format: functional. The method in brief: (§1)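 Male Kunming mice (~20 g), fasted 12 h, groups of 6. Compound given i.p.; 30 min later 0.015 mL xylene applied to front and back surfaces of right ear, left ear as control. Killed 2 h after xylene; 7 mm circular ear sections weighed and measured. Swelling taken as weight and thickness over untreated left ear. Mean ± S, one-way ANOVA.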

The subject of experiment [2] is MCF7. In words: Cytotoxicity against human MCF7 cells assessed as growth inhibition after 72 hrs. To be noted: MCF7, 72 h.
For experiment [3], the system named is Mus musculus. Kind of experiment: Antiinflammatory activity against xylene-induced ear edema in Kunming mouse assessed as reduction in ear swelling weight at 100 mg, ip administered 2 hrs post challenge measured after 30 mins. Format: functional. Put shortly: as §1
A further experiment has as its system MDA-MB-231. In words: Cytotoxicity against human MDA-MB-231 cells assessed as growth inhibition after 72 hrs. The following applies: MDA-MB-231, 72 h.
The target in experiment [4] is Prostaglandin G/H synthase 1 (Ovis aries) (UniProt P05979). Kind of experiment: Inhibition of ovine COX-1 at 10 uM by ELISA relative to licofelone. For orientation: In an ELISA, binding on a coated surface is turned into a signal by an enzyme label.
The target in experiment [5] is Prostaglandin G/H synthase 2 (Homo sapiens) (UniProt P35354). Kind of experiment: Inhibition of human COX-2 at 10 uM by ELISA relative to licofelone.
Experiment [6] has as its system MCF7. Kind of experiment: Antiproliferative activity against human MCF-7 cells at 0.63 uM to 10 uM after 20 to 140 hrs. Format: functional, cell-based. To be noted: TDE = time-dependent effect. The method in brief: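 MCF-7 cells in DMEM with 5% FBS, seeded at 7500 cells/mL and grown 3 days before compound addition. Exposed to a range of concentrations for up to 144 h. Biomass measured by glutaraldehyde fixation, crystal violet staining, ethanol extraction and absorbance at 590 nm. Expressed as corrected T/C % = (T−C0)/(C−C0)·100.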

Experiment [7] relates to Mus musculus. In words: Antiinflammatory activity against xylene-induced ear edema in Kunming mouse assessed as reduction in ear swelling thickness at 25 mg, ip administered 2 hrs post challenge measured after 30 mins. Format: functional. The method in brief:
as §1

The test system of experiment [8] is Mus musculus. Kind of experiment: Antiinflammatory activity against xylene-induced ear edema in Kunming mouse assessed as reduction in ear swelling weight at 200 mg, […]. Format: functional.
For experiment [9], the system named is Mus musculus. In words: Antiinflammatory activity against xylene-induced ear edema in Kunming mouse assessed as reduction in ear swelling thickness at 200 mg, ip administered 2 hrs post challenge measured after 30 mins. Format: functional. Put shortly:
as §1

Experiment [10] concerns Mus musculus. In words: Antiinflammatory activity against xylene-induced ear edema in Kunming mouse assessed as reduction in ear swelling weight at 25 mg, […]. Format: functional.
Experiment [11] has as its system Mus musculus. Kind of experiment: Antiinflammatory activity against xylene-induced ear edema in ip dosed Kunming mouse assessed as reduction in ear swelling administered 2 hrs post challenge measured after 30 mins. Format: functional, organism-based. The method in brief: as §1

As for `Cc1cccc(C(=O)OCC(=O)c2c(-c3ccc(Cl)cc3)c(-c3ccccc3)c3n2CC(C)(C)C3)c1`, the “inhibition (INH)” value in the experiment on Mus musculus [1] is reported as 50.7%; in the experiment on Mus musculus [3], 17.5%. Besides, the figures for the half-inhibitory concentration (IC50) in the experiment on MCF7 [2] and in the experiment on MDA-MB-231 were 3.8 µM and over 50 µM, respectively.
On to `Cc1cc(C(=O)OCC(=O)c2c(-c3ccc(Cl)cc3)c(-c3ccccc3)c3n2CC(C)(C)C3)cc([N+](=O)[O-])c1`, for which the entries for the “inhibition (INH)” value with Mus musculus [1] and with Mus musculus [3] were 26.8% and 7%, respectively.
In the case of `CC(=O)OCC(=O)c1c(-c2ccc(Cl)cc2)c(-c2ccccc2)c2n1CC(C)(C)C2`, the “inhibition (INH)” value in the experiment with Mus musculus [1] is recorded as 37%; in the experiment with Mus musculus [3] it was 19.3%. The IC50 in the experiment on MCF7 [2] came out at 2.5 µM; with MDA-MB-231 it was 4.4 µM. For the same compound, the inhibition in experiment [4] came out at 11%; in [5], 9%.
Consider `CCC(=O)c1c(-c2ccc(Cl)cc2)c(-c2ccccc2)c2n1CC(C)(C)C2`, for which the “inhibition (INH)” value came out at 22.5% in the experiment on Mus musculus [1] and 24.6% in the experiment on Mus musculus [3]. The concentration for half-maximal inhibition (IC50) amounted to 8.7 µM in the experiment with MCF7 [2] and 19.2 µM in the experiment on MDA-MB-231. Moreover, the results for the inhibition in [4] and in experiment [5] were 11% and 9%, respectively.
Turning to `CC1(C)Cc2c(-c3ccccc3)c(-c3ccc(Cl)cc3)c(C(=O)CCl)n2C1`, the “inhibition (INH)” value in the experiment with Mus musculus [1] turned out to be 24.6%; with Mus musculus [3] it was 28.1%. For the same compound, the half-inhibitory concentration (IC50) came out at 5.8 µM in the experiment on MCF7 [2] and 35.4 µM with MDA-MB-231. The inhibition in experiment [4] amounted to 11%; in [5], 9%.
In the case of `CC1(C)Cc2c(-c3ccccc3)c(-c3ccc(Cl)cc3)c(C(=O)COC(=O)Cc3ccccc3)n2C1`, the results for the “inhibition (INH)” value with Mus musculus [1] and with Mus musculus [3] were 35.8% and 26.3%, respectively. Also, the results for the IC50 in the experiment on MCF7 [2] and with MDA-MB-231 were 4.7 µM and over 50 µM, respectively.
Take `COc1ccccc1C(=O)OCC(=O)c1c(-c2ccc(Cl)cc2)c(-c2ccccc2)c2n1CC(C)(C)C2`: the “inhibition (INH)” value in the experiment on Mus musculus [1] was determined as 18.1%; in the experiment with Mus musculus [3], 31.6%. Besides, the 50% inhibitory concentration (IC50) in the experiment on MCF7 [2] was 4.5 µM; in the experiment on MDA-MB-231 it was over 50 µM.
Take `CC1(C)Cc2c(-c3ccccc3)c(-c3ccc(Cl)cc3)c(C(=O)COC=O)n2C1`: the Activity result in the experiment with MCF7 [6] was “tde”. Also, the “inhibition (INH)” value with Mus musculus [1] is reported as 20.3%; with Mus musculus [3] it was 19.3%. Also, the IC50 in the experiment with MCF7 [2] was 1.5 µM; in the experiment with MDA-MB-231 it was 1.8 µM. In addition, the inhibition in experiment [4] amounted to 11%; in [5], 9%.
Regarding `Cc1ccc(C(=O)OCC(=O)c2c(-c3ccc(Cl)cc3)c(-c3ccccc3)c3n2CC(C)(C)C3)cc1`, the “inhibition (INH)” value came to 21% in the experiment with Mus musculus [1] and 22.8% in the experiment on Mus musculus [3]. The half-maximal inhibitory concentration (IC50) with MCF7 [2] and in the experiment with MDA-MB-231 was over 50 µM each time.
Take `CC1(C)Cc2c(-c3ccccc3)c(-c3ccc(Cl)cc3)c(C(=O)COC(=O)Cc3ccc(Cl)cc3)n2C1`: the “inhibition (INH)” value in the experiment with Mus musculus [1] is recorded as 37%; in the experiment on Mus musculus [3], 35.1%. For the same compound, the IC50 is 7.1 µM with MCF7 [2] and over 50 µM with MDA-MB-231.
For `CC1(C)Cc2c(-c3ccccc3)c(-c3ccc(Cl)cc3)c(C(=O)COC(=O)c3ccc([N+](=O)[O-])cc3)n2C1`, the results for the “inhibition (INH)” value in the experiment on Mus musculus [1] and in the experiment on Mus musculus [3] were 6.5% and 1.8%, respectively. Also, the concentration for half-maximal inhibition (IC50) in the experiment with MCF7 [2] was found to be 4.8 µM; in the experiment on MDA-MB-231 it was 7.3 µM.
On to `CC(=O)c1c(-c2ccc(Cl)cc2)c(-c2ccccc2)c2n1CC(C)(C)C2`, for which, in the experiment with MCF7 [6], the Activity result was “tde”. Moreover, the “inhibition (INH)” value turned out to be 50.7% in the experiment with Mus musculus [1] and 54.4% in the experiment with Mus musculus [3]. The figures for the IC50 with MCF7 [2] and with MDA-MB-231 were 2 µM and 3.3 µM, respectively. Also, the inhibition in experiment [4] is 11%; in [5] it was 9%.
With `COc1ccc(C(=O)OCC(=O)c2c(-c3ccc(Cl)cc3)c(-c3ccccc3)c3n2CC(C)(C)C3)cc1`, the “inhibition (INH)” value with Mus musculus [1] stood at 10.1%; with Mus musculus [3], 15.8%. The IC50 was 11.9 µM with MCF7 [2] and over 50 µM in the experiment on MDA-MB-231.
As for `CC1(C)Cc2c(-c3ccccc3)c(-c3ccc(Cl)cc3)c(C(=O)COC(=O)c3ccccc3O)n2C1`, the “inhibition (INH)” value with Mus musculus [1] was 14.5%; with Mus musculus [3], 31.6%. The values for the IC50 with MCF7 [2] and with MDA-MB-231 were 8.2 µM and over 50 µM, respectively.
With `CCCCCC(=O)c1c(-c2ccc(Cl)cc2)c(-c2ccccc2)c2n1CC(C)(C)C2`, the “inhibition (INH)” value with Mus musculus [1] came to 37%; with Mus musculus [3] it was 14%. In addition, the IC50 came out at 5.4 µM with MCF7 [2] and 31.3 µM in the experiment on MDA-MB-231. In addition, the inhibition in [4] was 11%; in [5], 9%.
As to `Cc1ccccc1C(=O)OCC(=O)c1c(-c2ccc(Cl)cc2)c(-c2ccccc2)c2n1CC(C)(C)C2`, the “inhibition (INH)” value in the experiment with Mus musculus [1] is recorded as 34.1%; in the experiment with Mus musculus [3], 12.3%. Moreover, the IC50 in the experiment on MCF7 [2] was 6.2 µM; in the experiment with MDA-MB-231 it was 12.9 µM.
The like results for `CC1(C)Cc2c(-c3ccccc3)c(-c3ccc(Cl)cc3)c(C(=O)COC(=O)c3cccc(Cl)c3)n2C1` were, in that order, 1.4%, 3.5%, 5.2 µM and over 50 µM.
On to `Cc1ccc(-c2cc(C(F)(F)F)nn2-c2ccc(S(N)(=O)=O)cc2)cc1` [CELECOXIB], for which the “inhibition (INH)” value in the experiment with Mus musculus [1] was 47.9%; with Mus musculus [3] it was 46.3%.
For the compound `O=c1[nH]cc(F)c(=O)[nH]1` [FLUOROURACIL], the 50% inhibitory concentration (IC50) in the experiment with MCF7 [2] was 4.7 µM; in the experiment on MDA-MB-231, 9.6 µM.
Regarding `CC1(C)Cc2c(-c3ccccc3)c(-c3ccc(Cl)cc3)c(C(=O)COC(=O)c3ccccc3Cl)n2C1`, the “inhibition (INH)” value came to 20.3% in the experiment on Mus musculus [1] and 12.3% with Mus musculus [3]. The IC50 with MCF7 [2] turned out to be 5.2 µM; in the experiment on MDA-MB-231, 31.8 µM.
Regarding `CC1(C)Cc2c(-c3ccccc3)c(-c3ccc(Cl)cc3)cn2C1`, the half-inhibitory concentration (IC50) in the experiment on MCF7 [2] was 5.6 µM; in the experiment with MDA-MB-231, 19.7 µM.
Take `CC1(C)Cc2c(-c3ccccc3)c(-c3ccc(Cl)cc3)c(C(=O)COC(=O)c3ccc(Cl)cc3Cl)n2C1`: the “inhibition (INH)” value with Mus musculus [1] worked out at 8%; with Mus musculus [3], 43.9%. The IC50 is 6.7 µM in the experiment on MCF7 [2] and over 50 µM in the experiment with MDA-MB-231.
On to `CC1(C)Cc2c(-c3ccccc3)c(-c3ccc(Cl)cc3)c(C(=O)COC(=O)c3ccc(Cl)cc3)n2C1`, for which the “inhibition (INH)” value in the experiment on Mus musculus [1] came to 29.7%; in the experiment on Mus musculus [3] it was 24.6%. Moreover, the IC50 in the experiment on MCF7 [2] was 3.9 µM; with MDA-MB-231 it was over 50 µM.
Take `CC1(C)Cc2c(-c3ccccc3)c(-c3ccc(Cl)cc3)c(CC(=O)O)n2C1` [LICOFELONE]: the “inhibition (INH)” value is listed as 52.2% in the experiment with Mus musculus [1]; 49.2% with Mus musculus [7]; 77.2% with Mus musculus [8]; 74.6% in the experiment with Mus musculus [9]; 33.3% in the experiment on Mus musculus [10]; 43.9% in the experiment on Mus musculus [3]. The IC50 in the experiment with MCF7 [2] came out at 5.5 µM; in the experiment with MDA-MB-231 it was 36.7 µM. Also, the inhibition entry in the experiment with Mus musculus [11] is “Dose-dependent effect”.
Consider `CC(C)Cc1ccc(C(C)C(=O)O)cc1` (stereo unspecified) [IBUPROFEN], for which the “inhibition (INH)” value is 54.3% in the experiment with Mus musculus [1] and 51.2% with Mus musculus [3].
Consider `CCC(=O)OCC(=O)c1c(-c2ccc(Cl)cc2)c(-c2ccccc2)c2n1CC(C)(C)C2`, for which the Activity result in the experiment with MCF7 [6] was “tde”. The “inhibition (INH)” value in the experiment with Mus musculus [1] was determined as 12.3%; in the experiment on Mus musculus [3] it was 3.5%. In addition, the values for the IC50 in the experiment on MCF7 [2] and with MDA-MB-231 were 1.7 µM and 3.1 µM, respectively. Moreover, the inhibition in experiment [4] is 11%; in [5], 9%.

The IC50 is the concentration needed to halve the response being measured. The inhibition is the percentage by which the read-out fell short of the control.
